15 molecules from ChEMBL document CHEMBL1156948, “Statistical molecular design of a focused salicylidene acylhydrazide library and multivariate QSAR of inhibition of type III secretion in the Gram-negative bacterium Yersinia” (Bioorg Med Chem, 2010) can be followed below.

The subject of test [1] is Yersinia pseudotuberculosis YPIII. The test can be described thus: Inhibition of T3S in Yersinia pseudotuberculosis YPIII expressing yopE-luxAB at 1.56 uM after 3 hrs by luciferase reporter gene assay. In a few lines: (§1)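 Strain YPIII pIB102 (yopE-luxAB) grown overnight at room temperature in BHI with 5 mM EGTA and 20 mM MgCl2 (calcium depletion), adjusted to OD600 0.088–0.095. Compound added from DMSO at 1.56–200 µM final (eight concentrations). Shaken 1 h at room temperature, then 2 h at 37 °C. Decanal added and light emission read immediately. Triplicates, repeated at least three times.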

Test [2] has the same test system. Nature of the test: Inhibition of T3S in Yersinia pseudotuberculosis YPIII expressing yopE-luxAB at 12.5 uM after 3 hrs by luciferase reporter gene assay. A digest of the protocol:
as §1

Test [3] has the same test system. Nature of the test: Inhibition of T3S in Yersinia pseudotuberculosis YPIII expressing yopE-luxAB at 50 uM after 3 hrs by luciferase reporter gene assay. A digest of the protocol:
as §1

For test [4], the system named is Yersinia pseudotuberculosis. Nature of the test: Antibacterial activity against Yersinia pseudotuberculosis expressing pIB102 at 100 uM after 23 hrs by broth dilution assay. The format is functional, organism-based. A digest of the protocol:
(§2)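 Wild-type pIB102 grown overnight in LB at room temperature, diluted to OD600 = 0.1 in LB with 2.5 mM CaCl2. Compound added from DMSO stock to final 50 and 100 µM. Incubated at 37 °C with absorbance at 595 nm read over 23 h.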

In test [5] the test system is Escherichia coli. Nature of the test: Antibacterial activity against Escherichia coli DH5[alpha] at 50 uM after 23 hrs by broth dilution assay. The format is functional, organism-based. A digest of the protocol:
(§3)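 Overnight LB culture of E. coli DH5α grown at 37 °C, diluted to OD600 0.1 in LB with 2.5 mM CaCl2; compound added from DMSO stock to final 50 or 100 µM. Incubated at 37 °C with absorbance at 595 nm followed over 23 h.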

For test [6], the system named is Yersinia pseudotuberculosis YPIII. The test can be described thus: Inhibition of T3S in Yersinia pseudotuberculosis YPIII expressing yopE-luxAB at 200 uM after 3 hrs by luciferase reporter gene assay. A digest of the protocol: as §1
The subject of test [7] is Yersinia pseudotuberculosis. The test can be described thus: Antibacterial activity against Yersinia pseudotuberculosis expressing pIB102 at 50 uM after 23 hrs by broth dilution assay. The test is classed as functional, organism-based. A digest of the protocol: as §2
In test [8] the test system is Yersinia pseudotuberculosis YPIII. The test can be described thus: Inhibition of T3S in Yersinia pseudotuberculosis YPIII expressing yopE-luxAB at 6.25 uM after 3 hrs by luciferase reporter gene assay. A digest of the protocol: as §1
Test [9] has the same test system. The test can be described thus: Inhibition of T3S in Yersinia pseudotuberculosis YPIII expressing yopE-luxAB at 3.13 uM after 3 hrs by luciferase reporter gene assay. A digest of the protocol:
as §1

For test [10] the test system is unchanged. The test can be described thus: Inhibition of T3S in Yersinia pseudotuberculosis YPIII expressing yopE-luxAB at 100 uM after 3 hrs by luciferase reporter gene assay. A digest of the protocol:
as §1

Test [11] shares this test system. Nature of the test: Inhibition of T3S in Yersinia pseudotuberculosis YPIII expressing yopE-luxAB at 25 uM after 3 hrs by luciferase reporter gene assay. In a few lines:
as §1

Test [12] has as its system Escherichia coli. Nature of the test: Antibacterial activity against Escherichia coli DH5[alpha] at 100 uM after 23 hrs by broth dilution assay. The format is functional, organism-based. In a few lines:
as §3

Active and inactive are the calls of the source. No rule for the calls is given here.

As to `COc1cc(C(=O)N/N=C/c2cc(Cl)cc(Cl)c2O)cc(OC)c1OC`, the inhibition is -10% in test [1]; 14% in test [2]; 27% in test [3]; 40% in test [6]; 8% in test [8]; 13% in test [9]. Moreover, the results for the inhibition in test [10] and in test [11] were 29% and 18%, respectively. In addition, the outcome (in [4]; in the test on Escherichia coli [5]; in test [7]; in the test on Escherichia coli [12]) was inactive.
Turning to `COc1cccc(C(=O)N/N=C/c2cc(OC)cc(OC)c2O)c1`, the inhibition in test [1] was -7%; in test [2], 13%; in test [3] it was 43%; in test [6], 76%; in test [8], 9%; in test [9], 4%. The inhibition in test [10] worked out at 63%; in [11] it was 20%. For the same molecule, the result (in test [4]; in the test with Escherichia coli [5]; in test [7]; with Escherichia coli [12]) was inactive.
Regarding `COc1cc(/C=N/NC(=O)c2cccc(C(F)(F)F)c2)c(O)c(OC)c1`, the inhibition is -10% in test [1]; 24% in test [2]; 66% in test [3]; 75% in [6]; 21% in test [8]; 10% in test [9]. The inhibition in test [10] was determined as 74%; in [11], 39%. Also, the outcome (in test [4]; in the test on Escherichia coli [5]; in [7]; in the test with Escherichia coli [12]) was inactive.
In the case of `CC(C)(C)c1ccc(O)c(/C=N/NC(=O)c2ccc(Br)cc2)c1`, the inhibition in [1] worked out at 4%; in test [2], 29%; in [3], 39%; in test [6] it was 37%; in test [8], 19%; in [9], 0%. Also, the inhibition in test [10] and in test [11] was 34% in each case. For the same molecule, the result (in test [4]; in the test with Escherichia coli [5]; in test [7]; with Escherichia coli [12]) was inactive.
Turning to `COc1cc(Br)cc(/C=N/NC(=O)CCc2ccc(O)cc2)c1O`, the inhibition in [1] was -10%; in test [2], 11%; in [3], 23%; in test [6] it was 52%; in test [8], 9%; in [9], 3%. Also, the inhibition in test [10] turned out to be 36%; in [11] it was 18%. Besides, the outcome (in test [4]; with Escherichia coli [5]; in test [7]; with Escherichia coli [12]) was inactive.
Consider `COc1ccc(/C=N/NC(=O)CCc2ccc(O)cc2)c(O)c1`, for which the inhibition is -2% in [1]; 16% in test [2]; 22% in test [3]; 88% in test [6]; 4% in [8]; -1% in [9]. Moreover, the inhibition stood at 45% in test [10] and 12% in [11]. For the same molecule, the result (in [4]; with Escherichia coli [5]; in test [7]; in the test on Escherichia coli [12]) was inactive.
As to `O=C(CC12CC3CC(CC(C3)C1)C2)N/N=C/c1ccc(Cl)cc1O`, the inhibition in test [1] is 0%; in test [2] it was 19%; in test [3], 32%; in test [6], 29%; in test [8], 18%; in test [9] it was 7%. In addition, the inhibition came to 26% in [10] and 25% in [11]. Further, the result (in test [4]; with Escherichia coli [5]; in [7]; in the test with Escherichia coli [12]) was inactive.
For the molecule `O=C(N/N=C/c1ccc(O)c(O)c1O)c1ccccc1[N+](=O)[O-]`, the inhibition in test [1] is -8%; in test [2] it was 20%; in test [3], 36%; in test [6], 96%; in test [8] it was 16%; in test [9] it was 5%. The inhibition in test [10] is 74%; in [11], 22%. In addition, the result (in test [4]; with Escherichia coli [5]; in test [7]; in the test on Escherichia coli [12]) was inactive.
Take `O=C(N/N=C/c1cc(Cl)cc(Cl)c1O)c1ccccc1[N+](=O)[O-]`: the inhibition in [1] is -4%; in test [2], 4%; in [3], 61%; in [6], 92%; in [8], 8%; in [9] it was 16%. The inhibition in test [10] was 88%; in test [11], 18%. Besides, the result (in test [4]; in the test with Escherichia coli [5]; in [7]; with Escherichia coli [12]) was inactive.
As to `COc1ccc(Br)c(C(=O)N/N=C/c2cc([N+](=O)[O-])cc([N+](=O)[O-])c2O)c1`, the inhibition in test [1] was -7%; in test [2], 12%; in [3], 30%; in [6], 25%; in test [8] it was 13%; in [9], 0%. The inhibition is 30% in test [10] and 23% in test [11]. Moreover, the outcome (in [4]; with Escherichia coli [5]; in [7]; with Escherichia coli [12]) was inactive.
For `COc1cc(Br)cc(/C=N/NC(=O)c2sc3ccccc3c2Cl)c1O`, the inhibition is -6% in test [1]; 20% in [2]; 34% in test [3]; 39% in [6]; 12% in test [8]; 10% in test [9]. For the same molecule, the inhibition was 40% in test [10] and 23% in [11]. For the same molecule, the outcome (in [4]; in the test on Escherichia coli [5]; in [7]; in the test on Escherichia coli [12]) was inactive.
On to `N#CCC(=O)N/N=C/c1cc(Br)ccc1O`, for which the inhibition amounted to 0% in test [1]; 22% in test [2]; 86% in test [3]; 99% in test [6]; 6% in [8]; 11% in test [9]. The figures for the inhibition in test [10] and in [11] were 97% and 55%, respectively. For the same molecule, the result (in test [4]; in the test on Escherichia coli [5]; in test [7]; with Escherichia coli [12]) was inactive.
Consider `CC(C)(C)c1ccc(O)c(/C=N/NC(=O)CC23CC4CC(CC(C4)C2)C3)c1`, for which the inhibition is -6% in test [1]; 13% in [2]; 10% in test [3]; -1% in test [6]; 10% in test [8]; 3% in test [9]. Besides, the inhibition in test [10] and in test [11] was 17% in each case. Also, the outcome (in [4]; in the test on Escherichia coli [5]; in [7]; in the test on Escherichia coli [12]) was inactive.
As to `COc1ccc(/C=N/NC(=O)c2sc3ccccc3c2Cl)c(O)c1`, the inhibition in [1] is -2%; in [2] it was 12%; in [3], 27%; in test [6], 50%; in [8], 10%; in test [9] it was -2%. In addition, the inhibition turned out to be 35% in [10] and 15% in test [11]. Besides, the outcome (in [4]; with Escherichia coli [5]; in [7]; with Escherichia coli [12]) was inactive.
In the case of `COc1ccc(Br)c(C(=O)N/N=C/c2cc(C(C)(C)C)ccc2O)c1`, the inhibition amounted to 3% in test [1]; 26% in test [2]; 33% in [3]; 20% in test [6]; 6% in test [8]; 0% in [9]. The inhibition was 22% in test [10] and 18% in test [11]. The outcome (in test [4]; in the test with Escherichia coli [5]; in test [7]; in the test with Escherichia coli [12]) was inactive.
